This is an account of results in ChEMBL document CHEMBL4118234, “Synthesis and biological evaluation of irreversible EGFR tyrosine kinase inhibitors containing pyrido[3,4-d]pyrimidine scaffold” (Bioorg Med Chem, 2018).

Each structure is given as a SMILES string. A value given as a limit tells only on which side of the number the result lay.

One data set deals with A549. As to the kind of experiment: Cytotoxicity against human A549 cells harboring wild type EGFR assessed as reduction in cell viability after 72 hrs by MTT assay. In kind it is cell-based. The conditions noted are these: A549, 72 h. In outline: (§1)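 Cells were kept in RPMI-1640 with 10% heat-inactivated FBS, plus 1% of 100 mM sodium pyruvate for HCC827, at 37 °C and 5% CO2. They were seeded at 3000-5000 per well and pre-incubated 24 h. Final compound concentrations were 0.33, 1, 33, 100, 333, 1000, 3333, 10000 nM for 72 h. MTT was added for 4 h, formazan dissolved in DMSO, and OD read at 490 nm. Inhibition ratios were taken against control culture, and IC50 calculated from them. At least three experiments were run in triplicate.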
On the technique in general: Tetrazolium assays rely on reduction of a dye to a coloured formazan, in cell work by metabolically active cells.

In data set [1] the test system is HCC827. As to the kind of experiment: Antiproliferative activity against human HCC827 cells harboring EGFR E746 to A750 deletion mutant after 72 hrs by MTT assay. In kind it is functional, cell-based. To be noted: HCC827, 72 h. The method in brief:
as §1

The subject of data set [2] is NCI-H1975. In words: Antiproliferative activity against human NCI-H1975 cells harboring EGFR L858R/T790M double mutant after 72 hrs by MTT assay. In kind it is functional, cell-based. To be noted: NCI-H1975, 72 h. In outline:
as §1

The target of data set [3] is Epidermal growth factor receptor (Homo sapiens, UniProt P00533). In words: Inhibition of wild type EGFR (unknown origin) using Poly(Glu,Tyr) as substrate after 40 mins by Kinase-Glo luminescence assay.
Data set [4] in a line: Solubility of the compound. In kind it is physicochemical.
Data set [5] addresses Epidermal growth factor receptor (Homo sapiens, UniProt P00533, L858R). As to the kind of experiment: Inhibition of EGFR L858R mutant (unknown origin) using Poly(Glu,Tyr) as substrate after 40 mins by Kinase-Glo luminescence assay. In general terms: In Kinase-Glo more light means more ATP remaining.
Data set [6] addresses Epidermal growth factor receptor (Homo sapiens, UniProt P00533, L858R/T790M). As to the kind of experiment: Inhibition of EGFR L858R/T790M double mutant (unknown origin) using Poly(Glu,Tyr) as substrate after 40 mins by Kinase-Glo luminescence assay.
The test system of data set [7] is HCC827. As to the kind of experiment: Antiproliferative activity against human HCC827 cells harboring EGFR E746 to A750 deletion mutant at 10 uM after 72 hrs by MTT assay relative to control. In kind it is functional. In outline:
as §1

Data set [8] has as its target Epidermal growth factor receptor (Homo sapiens, UniProt P00533, C797S/L858R/T790M). As to the kind of experiment: Inhibition of EGFR L858R/T790M/C797S triple mutant (unknown origin) using Poly(Glu,Tyr) as substrate after 40 mins by Kinase-Glo luminescence assay.
The subject of data set [9] is Epidermal growth factor receptor (Homo sapiens), P00533 [L858R,T790M,C797S]. As to the kind of experiment: Inhibition of EGFR L858R/T790M/C797S triple mutant (unknown origin) at 500 nM using Poly(Glu,Tyr) as substrate after 40 mins by Kinase-Glo luminescence assay relative to control. In outline:
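The reaction ran 40 min at 30 °C in 40 mM Tris pH 7.4, 10 mM MgCl2, 0.1 mg/mL BSA, 1 mM DTT, 10 µM ATP, 25 ng kinase, and 0.2 mg/mL poly(Glu,Tyr); final DMSO was 1%. Remaining ATP was read by Kinase-Glo Plus luminescence. Inhibition was scored relative to no-compound and no-enzyme signals. At least two experiments were run.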

The test system of data set [10] is HCC827. As to the kind of experiment: Induction of apoptosis in human HCC827 cells harboring EGFR E746 to A750 deletion mutant assessed as late apoptotic cells at 3 uM after 24 hrs by Annexin V-FITC/propidium iodide staining based flow cytometry (reference value: 23.66 to 27.14%). In kind it is functional. On the technique in general: Flow cytometry measures light scatter and fluorescence of single cells or particles in a stream.

Data set [11] relates to HCC827. In words: Induction of apoptosis in human HCC827 cells harboring EGFR E746 to A750 deletion mutant assessed as early apoptotic cells at 3 uM after 24 hrs by Annexin V-FITC/propidium iodide staining based flow cytometry (reference value: 1.34 to 1.67%). In kind it is functional.
The test system of data set [12] is NCI-H1975. In words: Antiproliferative activity against human NCI-H1975 cells harboring EGFR L858R/T790M double mutant at 10 uM after 72 hrs by MTT assay relative to control. In kind it is functional. In outline: as §1

Chain of Epidermal growth factor receptor (Homo sapiens, UniProt P00533) (P00533 whole entry): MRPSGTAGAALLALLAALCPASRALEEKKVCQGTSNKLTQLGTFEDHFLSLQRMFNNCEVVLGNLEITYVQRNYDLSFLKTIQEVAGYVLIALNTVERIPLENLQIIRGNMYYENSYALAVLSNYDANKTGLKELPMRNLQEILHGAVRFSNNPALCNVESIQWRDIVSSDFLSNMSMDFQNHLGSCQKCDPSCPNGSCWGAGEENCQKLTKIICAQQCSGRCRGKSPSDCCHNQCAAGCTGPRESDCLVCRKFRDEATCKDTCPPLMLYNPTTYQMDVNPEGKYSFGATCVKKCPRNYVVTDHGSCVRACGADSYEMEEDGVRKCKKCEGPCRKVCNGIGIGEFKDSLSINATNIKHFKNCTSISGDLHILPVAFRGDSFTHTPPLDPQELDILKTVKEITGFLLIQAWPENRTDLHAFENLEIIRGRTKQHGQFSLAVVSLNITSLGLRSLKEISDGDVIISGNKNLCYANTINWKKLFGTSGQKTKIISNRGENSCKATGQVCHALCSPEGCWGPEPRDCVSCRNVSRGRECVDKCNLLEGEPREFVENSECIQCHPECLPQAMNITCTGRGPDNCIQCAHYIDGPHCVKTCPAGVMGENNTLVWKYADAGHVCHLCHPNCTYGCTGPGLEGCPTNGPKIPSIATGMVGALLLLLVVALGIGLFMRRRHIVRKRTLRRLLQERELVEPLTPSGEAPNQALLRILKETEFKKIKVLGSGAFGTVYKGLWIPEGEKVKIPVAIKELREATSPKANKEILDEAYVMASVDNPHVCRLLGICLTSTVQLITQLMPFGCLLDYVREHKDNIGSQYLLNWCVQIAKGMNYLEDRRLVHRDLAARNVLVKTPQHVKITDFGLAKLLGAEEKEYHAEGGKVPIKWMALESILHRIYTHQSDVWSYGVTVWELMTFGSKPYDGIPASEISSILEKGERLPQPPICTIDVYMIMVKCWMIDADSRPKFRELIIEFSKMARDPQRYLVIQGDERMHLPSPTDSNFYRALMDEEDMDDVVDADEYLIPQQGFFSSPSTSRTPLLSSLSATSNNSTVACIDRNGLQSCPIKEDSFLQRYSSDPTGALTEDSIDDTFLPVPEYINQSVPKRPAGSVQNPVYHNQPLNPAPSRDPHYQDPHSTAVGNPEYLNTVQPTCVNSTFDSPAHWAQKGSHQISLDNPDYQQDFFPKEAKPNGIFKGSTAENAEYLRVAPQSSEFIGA
Chain of Epidermal growth factor receptor (Homo sapiens), P00533 [L858R,T790M,C797S] (P00533 whole entry T790M/C797S/L858R): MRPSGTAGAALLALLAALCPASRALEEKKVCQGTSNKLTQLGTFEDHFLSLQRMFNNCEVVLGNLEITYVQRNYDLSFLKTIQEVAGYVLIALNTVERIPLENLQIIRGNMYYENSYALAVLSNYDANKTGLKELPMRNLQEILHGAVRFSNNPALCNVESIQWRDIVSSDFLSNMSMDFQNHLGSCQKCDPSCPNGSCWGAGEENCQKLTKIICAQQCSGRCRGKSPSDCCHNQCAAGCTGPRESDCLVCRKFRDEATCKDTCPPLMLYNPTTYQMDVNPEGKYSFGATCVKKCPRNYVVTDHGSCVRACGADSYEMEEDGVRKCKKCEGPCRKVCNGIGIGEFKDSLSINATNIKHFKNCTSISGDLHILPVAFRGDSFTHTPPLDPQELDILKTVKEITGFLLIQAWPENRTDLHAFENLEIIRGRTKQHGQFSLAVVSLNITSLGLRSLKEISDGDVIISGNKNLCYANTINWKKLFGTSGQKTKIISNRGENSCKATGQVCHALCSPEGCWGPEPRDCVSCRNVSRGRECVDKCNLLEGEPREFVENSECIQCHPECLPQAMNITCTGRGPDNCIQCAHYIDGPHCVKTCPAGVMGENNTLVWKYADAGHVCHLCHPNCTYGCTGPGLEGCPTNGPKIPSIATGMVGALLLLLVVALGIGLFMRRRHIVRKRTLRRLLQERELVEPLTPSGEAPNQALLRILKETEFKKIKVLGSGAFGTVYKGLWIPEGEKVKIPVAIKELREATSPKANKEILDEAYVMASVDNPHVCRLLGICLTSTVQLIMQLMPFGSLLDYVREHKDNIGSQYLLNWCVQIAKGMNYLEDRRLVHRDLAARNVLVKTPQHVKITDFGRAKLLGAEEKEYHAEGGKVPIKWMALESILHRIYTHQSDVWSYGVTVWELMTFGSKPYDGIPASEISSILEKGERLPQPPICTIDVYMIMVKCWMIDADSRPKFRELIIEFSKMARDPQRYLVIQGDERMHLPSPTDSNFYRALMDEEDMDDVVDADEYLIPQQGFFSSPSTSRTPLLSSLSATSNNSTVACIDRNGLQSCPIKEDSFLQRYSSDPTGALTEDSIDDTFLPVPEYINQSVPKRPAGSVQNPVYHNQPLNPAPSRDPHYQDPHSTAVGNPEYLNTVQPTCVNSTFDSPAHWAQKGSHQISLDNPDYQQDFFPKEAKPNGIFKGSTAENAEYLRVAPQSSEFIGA
Chain of Epidermal growth factor receptor (Homo sapiens, UniProt P00533, L858R) (P00533 25-1210 L858R limits assumed): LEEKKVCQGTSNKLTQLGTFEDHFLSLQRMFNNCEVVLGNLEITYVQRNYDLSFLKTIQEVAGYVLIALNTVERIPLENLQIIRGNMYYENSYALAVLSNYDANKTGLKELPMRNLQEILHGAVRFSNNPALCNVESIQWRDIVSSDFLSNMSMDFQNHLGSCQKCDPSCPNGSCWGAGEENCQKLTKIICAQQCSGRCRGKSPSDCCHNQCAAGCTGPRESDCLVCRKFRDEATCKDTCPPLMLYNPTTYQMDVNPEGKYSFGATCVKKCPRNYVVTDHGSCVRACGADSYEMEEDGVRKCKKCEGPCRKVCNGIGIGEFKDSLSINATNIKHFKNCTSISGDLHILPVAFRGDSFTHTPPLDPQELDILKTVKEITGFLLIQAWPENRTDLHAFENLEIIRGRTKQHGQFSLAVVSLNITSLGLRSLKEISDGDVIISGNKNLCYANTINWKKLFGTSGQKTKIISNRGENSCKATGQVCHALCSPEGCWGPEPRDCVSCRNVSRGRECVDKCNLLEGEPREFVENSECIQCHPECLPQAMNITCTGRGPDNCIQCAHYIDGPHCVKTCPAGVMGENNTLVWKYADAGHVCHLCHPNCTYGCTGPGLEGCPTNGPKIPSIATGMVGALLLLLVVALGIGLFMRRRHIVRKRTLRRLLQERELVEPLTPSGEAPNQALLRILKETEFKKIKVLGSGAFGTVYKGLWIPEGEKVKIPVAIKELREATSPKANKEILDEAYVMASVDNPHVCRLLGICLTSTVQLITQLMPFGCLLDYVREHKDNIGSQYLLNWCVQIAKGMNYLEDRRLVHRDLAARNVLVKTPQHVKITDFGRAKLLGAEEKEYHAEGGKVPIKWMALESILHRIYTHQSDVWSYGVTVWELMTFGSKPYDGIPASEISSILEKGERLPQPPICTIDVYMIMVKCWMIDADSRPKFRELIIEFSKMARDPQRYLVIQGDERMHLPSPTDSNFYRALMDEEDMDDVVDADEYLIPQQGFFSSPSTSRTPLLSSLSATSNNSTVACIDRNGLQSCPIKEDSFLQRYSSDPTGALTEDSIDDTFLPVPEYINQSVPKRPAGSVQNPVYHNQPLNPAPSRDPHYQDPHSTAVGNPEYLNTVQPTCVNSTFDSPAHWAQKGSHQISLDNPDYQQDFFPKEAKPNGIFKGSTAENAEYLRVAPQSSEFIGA
Chain of Epidermal growth factor receptor (Homo sapiens, UniProt P00533, C797S/L858R/T790M) (P00533 25-1210 T790M/C797S/L858R limits assumed): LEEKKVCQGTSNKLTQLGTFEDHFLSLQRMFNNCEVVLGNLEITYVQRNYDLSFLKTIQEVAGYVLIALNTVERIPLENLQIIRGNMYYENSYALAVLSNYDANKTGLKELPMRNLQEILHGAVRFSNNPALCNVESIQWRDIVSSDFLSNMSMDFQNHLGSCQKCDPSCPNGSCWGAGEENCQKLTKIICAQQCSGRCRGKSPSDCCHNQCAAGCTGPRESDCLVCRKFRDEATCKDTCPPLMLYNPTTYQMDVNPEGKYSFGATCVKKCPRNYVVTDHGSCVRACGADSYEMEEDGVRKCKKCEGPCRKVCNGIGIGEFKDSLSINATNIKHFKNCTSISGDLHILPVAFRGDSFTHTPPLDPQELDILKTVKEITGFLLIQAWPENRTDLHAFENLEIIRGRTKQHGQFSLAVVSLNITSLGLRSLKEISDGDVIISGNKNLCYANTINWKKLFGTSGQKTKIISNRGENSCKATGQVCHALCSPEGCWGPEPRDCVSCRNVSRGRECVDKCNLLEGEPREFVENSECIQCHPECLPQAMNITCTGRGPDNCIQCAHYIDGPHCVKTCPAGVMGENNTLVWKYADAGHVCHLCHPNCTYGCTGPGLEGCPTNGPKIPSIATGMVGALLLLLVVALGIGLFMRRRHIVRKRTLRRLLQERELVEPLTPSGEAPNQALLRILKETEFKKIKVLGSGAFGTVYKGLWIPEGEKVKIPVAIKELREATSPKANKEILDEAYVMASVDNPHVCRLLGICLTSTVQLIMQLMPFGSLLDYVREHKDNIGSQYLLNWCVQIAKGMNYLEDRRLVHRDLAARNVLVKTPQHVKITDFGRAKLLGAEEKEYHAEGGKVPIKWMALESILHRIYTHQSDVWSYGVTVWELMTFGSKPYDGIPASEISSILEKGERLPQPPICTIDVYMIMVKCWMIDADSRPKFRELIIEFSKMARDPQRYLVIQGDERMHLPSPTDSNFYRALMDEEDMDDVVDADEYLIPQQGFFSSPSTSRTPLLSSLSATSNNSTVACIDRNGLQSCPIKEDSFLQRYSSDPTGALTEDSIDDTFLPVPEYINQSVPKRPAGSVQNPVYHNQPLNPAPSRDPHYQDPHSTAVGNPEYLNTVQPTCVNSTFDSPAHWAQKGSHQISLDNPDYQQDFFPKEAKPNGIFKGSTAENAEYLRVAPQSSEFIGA

In the case of `C=CC(=O)N[C@@H]1CCN(c2nc(Nc3ccccc3)nc3cnc(Nc4ccc(N5CCN(C)CC5)cn4)cc23)C1`, the IC50 with A549 worked out at 1190 nM; with HCC827 [1], 20 nM; with NCI-H1975 [2] it was 1440 nM; in data set [3], 2.7 nM; in data set [5], 4.7 nM; in data set [6] it was 36.6 nM. Further, in data set [4], the solubility entry is “Soluble”.
For the compound `C=CC(=O)N[C@@H]1CCN(c2ncnc3cnc(Nc4ccc(OCCOC)cc4OC)cc23)C1`, the Activity with HCC827 [7] is reported as <50%. In the data set on HCC827 [1], the IC50 was > 10000 nM.
In turn, `C=CC(=O)Nc1cccc(Nc2cc3c(N4CCCC4)nc(OCC4CCOCC4)nc3cn2)n1` returned a 50% inhibitory concentration (IC50) with HCC827 [1] of 8700 nM. The solubility result in [4] is on record as “Insoluble”.
Regarding `C=CC(=O)N[C@H]1CCCN(c2nc(Nc3ccccc3)nc3cnc(Nc4ccc(N5CCN(C)CC5)cn4)cc23)C1`, the concentration for half-maximal inhibition (IC50) is 810 nM in the data set with A549; 73 nM with HCC827 [1]; 1400 nM in the data set with NCI-H1975 [2]; 12 nM in [3]; > 500 nM in data set [8]; 14.2 nM in data set [5]. For the same compound, the midpoint of inhibition in data set [6], the IC50, lay at 361 nM. The solubility entry in [4] is “Soluble”. Besides, in data set [9], the inhibition is < 50%.
Take `C=CC(=O)N[C@@H]1CCCN(c2nc(Nc3ccccc3)nc3cnc(Nc4ccc(N5CCN(C)CC5)cn4)cc23)C1`: the concentration for half-maximal inhibition (IC50) is 810 nM with A549; 54 nM in the data set with HCC827 [1]; 1750 nM in the data set with NCI-H1975 [2]; 5.4 nM in [3]; > 500 nM in [8]; 6.5 nM in [5]. The compound also showed an IC50 in [6] of 164 nM. Further, the solubility result in data set [4] is on record as “Soluble”. Besides, the inhibition in [9] is < 50%.
Regarding `C=CC(=O)Nc1cccc(Nc2cc3c(N4CCCC4)nc(OCC4CCCCC4)nc3cn2)n1`, the 50% inhibitory concentration (IC50) with HCC827 [1] is > 10000 nM. In addition, the solubility result in data set [4] is on record as “Insoluble”.
For `C=CC(=O)Nc1cc(Nc2nccc(-c3cn(C)c4ccccc34)n2)c(OC)cc1N(C)CCN(C)C` [OSIMERTINIB], the values for the half-inhibitory concentration (IC50) with A549, in the data set with HCC827 [1] and with NCI-H1975 [2] were 530 nM, 27 nM and […], respectively. The Activity turned out to be 68.1% in the data set with HCC827 [10] and 8.28% in the data set with HCC827 [11].
Take `C=CC(=O)N[C@@H]1CCN(c2ncnc3cnc(Nc4ccc(N5CCN(C)CC5)cn4)cc23)C1`: in the data set with NCI-H1975 [12], the Activity is given as <50%. The concentration for half-maximal inhibition (IC50) in the data set on HCC827 [1] is 3520 nM; with NCI-H1975 [2], > 10000 nM.
Take `C=CC(=O)Nc1cccc(Nc2cc3c(N4CCCC4)nc(Nc4cccc(F)c4)nc3cn2)n1`: the Activity in the data set with HCC827 [7] is given as <50%. Moreover, the 50% inhibitory concentration (IC50) in the data set with HCC827 [1] was > 10000 nM. In data set [4], the solubility result is given as “Insoluble”.
Turning to `C=CC(=O)Nc1cccc(Nc2cc3c(N4CCCC4)nc(OCc4ccccc4)nc3cn2)n1`, in the data set with HCC827 [1], the IC50 was > 10000 nM. Further, in data set [4], the solubility result was “Insoluble”.
`C=CC(=O)Nc1cccc(Nc2cc3c(N4CCCC4)nc(Nc4ccccc4)nc3cn2)n1`: the Activity in the data set with HCC827 [7] is given as <50%. The concentration for half-maximal inhibition (IC50) in the data set on HCC827 [1] was > 10000 nM. The solubility result in data set [4] is “Insoluble”.
Take `C=CC(=O)N1CC[C@@H](Nc2nc(Nc3ccccc3)nc3cnc(Nc4ccc(N5CCN(C)CC5)cn4)cc23)C1`: the concentration for half-maximal inhibition (IC50) in the data set with A549 is 650 nM; with HCC827 [1], 170 nM; with NCI-H1975 [2] it was 440 nM; in data set [3], 3.3 nM; in [8], > 500 nM; in data set [5] it was 4.6 nM. The IC50 in data set [6] is 106 nM. The solubility result in data set [4] is “Soluble”. Besides, in data set [9], the inhibition was < 50%.
In turn, `C=CC(=O)Nc1cccc(Nc2cc3c(N4CCCC4)nc(OC4CCOCC4)nc3cn2)n1` had a concentration for half-maximal inhibition (IC50) in the data set on HCC827 [1] of 2740 nM. Moreover, in data set [4], the solubility entry is given as “Insoluble”.
In the same order, the values of `C=CC(=O)Nc1cccc(Nc2cc3c(N4CCCC4)nc(OCc4ccc(F)cc4)nc3cn2)n1` are > 10000 nM and “Insoluble”.
With `C=CC(=O)N[C@@H]1CCN(c2ncnc3cnc(Nc4ccc(N5CCN(C)CC5)cc4OC)cc23)C1`, the Activity in the data set with HCC827 [7] was <50%. Further, in the data set on HCC827 [1], the IC50 was > 10000 nM.
With `C=CC(=O)N[C@H]1CCN(c2nc(Nc3ccccc3)nc3cnc(Nc4ccc(N5CCN(C)CC5)cn4)cc23)C1`, the half-inhibitory concentration (IC50) in the data set on A549 came to 640 nM; with HCC827 [1], 69 nM; with NCI-H1975 [2], 850 nM; in data set [3] it was 1.5 nM; in [8], 285 nM; in [5] it was 3.2 nM. Besides, the concentration for half-maximal inhibition (IC50) in data set [6] is 26.5 nM. Moreover, in data set [4], the solubility result was “Soluble”.
In the case of `C=CC(=O)N1CC[C@H](Nc2nc(Nc3ccccc3)nc3cnc(Nc4ccc(N5CCN(C)CC5)cn4)cc23)C1`, the IC50 is 1670 nM in the data set with A549; 270 nM in the data set on HCC827 [1]; 860 nM in the data set on NCI-H1975 [2]; 9.9 nM in data set [3]; > 500 nM in data set [8]; 10.8 nM in [5]. This compound also registered an IC50 in data set [6] of 238 nM. For the same compound, the solubility entry in data set [4] was “Soluble”. Besides, the inhibition in data set [9] was < 50%.
Consider `C=CC(=O)N[C@@H]1CCN(c2ncnc3cnc(Nc4ccc(OCCN(C)C)cc4OC)cc23)C1`, for which, in the data set with HCC827 [7], the Activity is <50%. In addition, the half-maximal inhibitory concentration (IC50) in the data set with HCC827 [1] is > 10000 nM.

By IC50 is commonly meant the concentration that gives 50% inhibition. Broadly, the inhibition is the change of the read-out against control, counted positive when it falls. A low value points to a weak effect.
